Screening results (PubChem)
KCNQ1 act – potentiators or activators of KCNQ1 channel, primary screen, cell-based, thallium flux, high-throughput; Potassium voltage-gated channel subfamily KQT member 1 (Homo sapiens), P51787; CHO-K1 KCNQ1, thallium flux FluxOR fluorescence; active compounds read high; B-score at 10 µM; actives 0.35% (n = 310,000); AID 2648, 2010;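 active means fluorescence ratio B-score, a plate-corrected score, at least three library SD, with initial intensity B-score within 5 SD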
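Material: CHO-K1 cells stably expressing KCNQ1. Medium: assay buffer for compound exposure, DMSO matched across wells. Reagent: K+/Tl+ depolarizing stimulus. Compound dosing: single-concentration screen. Times: 37 °C overnight plating, 90-min dark dye load, 20-min compound pretreatment. Technique: FluxOR Tl+ flux fluorescence.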
KCNQ1 block – inhibitors of human KCNQ1 channel, primary screen, cell-based, thallium flux, high-throughput. Potassium voltage-gated channel subfamily KQT member 1 (Homo sapiens), P51787. CHO-K1 KCNQ1, FluxOR thallium flux fluorescence; active compounds read high. B-score at 10 µM. actives 1.3% (n = 310,000);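 active means compounds whose thallium flux B-score, printed positive for inhibition, exceeds three library SD while starting fluorescence stays within three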;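 further: channel opened by potassium depolarization with thallium stimulus after 20 min compound exposure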
Kir21 inh – inhibitors of mouse Kir2.1 inward-rectifier potassium channel. Inward rectifier potassium channel 2 (Mus musculus), P35561. HEK293-Kir2.1, FluxOR thallium flux fluorescence; active compounds read low. B-score at 10 µM. actives 0.85% (n = 310,000). AID 1672, 2009;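 active means fluorescence ratio B-score at or below minus 3 SD of library scores, with starting-brightness B-score within 2 SD, cut at about -4.2 in these data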;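 further: channel flux triggered by added potassium and thallium sulfate stimulus; B-score of peak minus minimum fluorescence over baseline after thallium stimulus; more negative B-score means stronger Kir2.1 block with less thallium influx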
KCNK9 block – KCNK9 potassium channel inhibitors, primary screen, HEK293 cells, thallium flux; AID 488922, 2010; B-score at 10 µM; Potassium channel subfamily K member 9 (Homo sapiens), Q9NPC2; actives 1.2% (n = 310,000); FluxOR thallium flux fluorescence; active compounds read low;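 active means ratio B-score over 3 SD below the library mean, with starting fluorescence within 5 SD of its mean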;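 further: negative B-score means less thallium flux so channel inhibition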
hERG rescue – hERG rescue from dofetilide block, primary screen, cell-based, CHO-hERG, FluxOR thallium flux, dofetilide IC70 | AID 1511, 2009 | dofetilide IC70 present | Voltage-gated inwardly rectifying potassium channel KCNH2 (Homo sapiens), Q12809 | activation (rescue from dofetilide block), less the hit threshold, % at 10 µM | actives 0.51% (n = 310,000);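 active means activation above the mean of controls blocked by dofetilide plus 5 SD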;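 further: thallium influx through hERG after potassium depolarization seen as dye fluorescence rise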
KCNK3 inh – human KCNK3 channel inhibitors, primary screen, CHO cells, FluxOR thallium flux, B-score. Potassium channel subfamily K member 3 (Homo sapiens), O14649. FluxOR fluorescence; active compounds read low. B-score at 10 µM. actives 0.84% (n = 340,000). AID 602410, 2012;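 active means B-score under library mean minus 4 SD, starting fluorescence ratio at most library mean plus 5 SD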;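 further: more negative B-score means stronger inhibition of thallium flux through KCNK3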
KCNK9 inh conf – KCNK9 potassium channel inhibitors, confirmation, HEK293 cells, thallium flux, duplicate; FluxOR thallium flux fluorescence; shares compounds with KCNK9 block; AID 492992, 2010; actives 43% (n = 4,900); inhibition, % at 10 µM;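 active means thallium signal inhibited by more than 5 SD of the compound-free buffer control wells, on both duplicate plates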;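 further: 0% = assay buffer control wells without compound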
Kir2-1 spec – mouse Kir2.1 channel inhibition, confirmation, selectivity assay for KCNK9 modulator project, cell-based, HEK293, thallium flux; shares compounds with KCNK9 block; actives 4% (n = 4,900); Kir2.1 cells, FluxOR thallium flux fluorescence; AID 492993, 2010; inhibition, % at 10 µM;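 active means thallium signal drop more than 5 SD beyond the mean of the no-compound control wells, seen in both duplicate plates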;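 further: signal is fluorescence rise after thallium addition divided by baseline fluorescence; plate controls were assay buffer only for no effect and full block by chlorpromazine control for full effect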
HEK293 Tl ctr – thallium flux in non-induced HEK293 cells, confirmation, counter-screen for KCNK9 inhibitor project, cell-based, second counter screen, non-induced KCNK9-HEK293; shares compounds with KCNK9 block; FluxOR thallium flux; inhibition, % at 10 µM; actives 40% (n = 4,900); AID 492997, 2010;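 active means thallium signal drop beyond 5 SD of the untreated control mean, on both duplicate plates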;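 further: plate controls were buffer only IC0 wells for no effect and SID17386958 at its maximal inhibitory level for full effect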
KCNK3 confirm – retest of human KCNK3 channel inhibitors, confirmation, CHO cells, FluxOR thallium flux, triplicate; FluxOR fluorescence; 0% buffer, 100% carvedilol maximal block; shares compounds with KCNK3 inh; ratio percent of control, % at 10 µM; AID 651638, 2012; actives 99% (n = 2,400);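 active means ratio percent of control, averaged over triplicates, above buffer control mean plus 5 SD, cut at about 64% in these data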;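 further: ratio is the fluorescence rise from min to max over baseline after thallium stimulus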
KCNK3 uninduced – thallium flux inhibition in non-induced cells, primary screen, counter-screen for KCNK3 inhibitor project, cell-based, non-induced KCNK3 line, FluxOR thallium, triplicate | shares compounds with KCNK3 inh | non-induced KCNK3 parental cells; active compounds read low | thallium flux ratio (lower = more inhibition) at 10 µM | actives 40% (n = 2,400) | AID 651747, 2012;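 active means thallium flux ratio, averaged over three wells, more than 5 SD below the buffer control mean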;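 further: host cells are CHO cells without KCNK3 induction; ratio is peak minus trough fluorescence over baseline then normalized to buffer controls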
The depositor's hits bear a star; i = inactive; . = no result given. An excerpt weighted towards active compounds, which were near 3.7% of everything screened.

SMILES	KCNQ1 act	KCNQ1 block	Kir21 inh	KCNK9 block	hERG rescue	KCNK3 inh	KCNK9 inh conf	Kir2-1 spec	HEK293 Tl ctr	KCNK3 confirm	KCNK3 uninduced
COCCN1Cc2cccc(C(=O)Nc3cccc(-c4nc5ccccc5[nH]4)c3)c2C1=O	i	i	1.18	-13.4*	-18.1	-10*	58.5%*	i	i	120.3*	0.152*
NC(=S)N/N=C\c1c(OCc2ccccc2Cl)ccc2ccccc12	i	i	-0.27	-10.1*	-14.4	-9.5*	46.0%*	i	i	101.0*	i
CCN(CC(=O)Nc1c(F)cccc1F)C(=O)/C=C/c1cn(Cc2ccccc2)nc1-c1cccnc1	i	i	-0.54	i	-6.8	i	.	.	.	.	.
Cc1ccc(CCNC(=O)c2nnc(CS(=O)(=O)c3ccccc3)o2)cc1	i	i	-0.22	i	-8.3	i	.	.	.	.	.
C=CCSc1nc(N)c(C(=O)Nc2ccccc2OC)cc1C(=O)Nc1ccccc1	i	i	0.43	-8.7*	-9.3	-11*	27.0%*	i	i	107.3*	i
COC(=O)COc1ccc(/C=N/NC(=O)CN(c2ccccc2OC)S(=O)(=O)c2ccccc2)cc1	i	i	-0.07	-13.5*	-21.7	-16.3*	i	i	i	116.3*	0.139*
CCOC(=O)c1cc(NC(=O)Nc2ccc(Br)cc2)c(C)nc1C	i	i	1.48	i	-4.7	i	i	i	i	.	.
Cc1nn(S(=O)(=O)c2cccs2)c(C)c1Sc1ccc([N+](=O)[O-])cc1	i	i	0.61	-11.1*	-13.2	-11.9*	54.5%*	i	27.5%*	119.7*	0.156*
O=C(Nc1ccccc1N1CCCCC1)c1ccc(-c2cc(Cl)ccc2Cl)o1	i	i	1.28	i	-7.1	i	.	.	.	.	.
N/C(CN1CCCCC1)=N\S(=O)(=O)c1cc(Cl)cc(Cl)c1	i	i	-2.12	i	-10.1	i	.	.	.	.	.
CC(C)CN(Cc1cc(=O)oc2cc(-c3ccccc3)c(O)cc12)CC(C)C	i	11*	-0.36	-10.3*	-21.8	i	53.0%*	i	27.0%*	145.7*	0.088*
COc1cccc(NC(=O)C(NCCc2ccc(S(N)(=O)=O)cc2)c2ccccc2)c1 (stereo not given)	i	i	-1.19	-8.96*	-11.7	-8.73*	38.5%*	i	31.0%*	106.3*	i
COc1ccc(CSc2nc(C)cc(C)c2S(C)(=O)=O)cc1	i	i	-3.6	-10.9*	-4.0	-10.7*	39.5%*	i	34.0%*	111.3*	i
COc1ccc(CCN(C)S(=O)(=O)c2ccc(Cl)nc2)cc1OC	i	i	-0.78	i	-6.3	i	.	.	.	.	.
CC1CCc2c(sc(Nc3nc4c(F)cccc4s3)c2C(N)=O)C1 (stereo not given)	i	i	0.74	i	-8.2	i	.	.	.	.	.
Cc1ccc(CN2CCCN(Cc3c(F)cccc3Cl)S2(=O)=O)cc1	i	i	-0.13	-13.9*	-4.7	-10.1*	60.0%*	i	43.0%*	113.0*	i
CCOc1ccc(CCNC(=O)COC(=O)c2ccc(Br)o2)cc1OCC	i	i	-1.68	i	-10.4	i	.	.	.	.	.
O=C(CSCc1cccc(Cl)c1)NCc1ccc2c(c1)OCO2	i	i	-1.04	i	-11.3	i	.	.	.	.	.
CCCn1c(SCC#N)nc2c(c1=O)C1(CCCC1)Cc1ccccc1-2	i	i	0.31	-9.92*	-3.8	-10.1*	51.5%*	i	29.0%*	95.3*	i
CCOC(CCn1c(SCc2ccc([N+](=O)[O-])cc2)nc2ccccc2c1=O)OCC	i	i	1.26	-15.2*	-6.3	i	74.5%*	i	38.0%*	116.7*	i
O=C1c2ccccc2C(Nc2ccc3c(c2)OCCO3)N1c1ccccn1 (stereo not given)	i	i	2.48	-15.4*	-10.1	-9.55*	52.5%*	i	47.0%*	102.7*	i
Cc1cccc(N2CCN(C3CCCCC3NS(=O)(=O)c3ccccc3)CC2C)c1 (stereo not given)	i	i	0.15	-15.5*	-9.4	-9.25*	44.0%*	i	45.0%*	115.0*	0.153*
CN(C)C=NC(=O)c1[nH]c2ccc(Cl)cc2c1-c1ccccc1	i	i	1.96	i	-3.1	i	.	.	.	.	.
Cc1cc(C)c(S(=O)(=O)N2CCCCC2)c(C)c1N(C)S(=O)(=O)c1ccccc1	i	i	1.02	i	-4.6	-8.76*	i	i	i	97.0*	0.157*
CC(NC(=O)c1ccc(F)cc1)C1CC2CCC1C2 (stereo not given)	i	i	-1.55	i	-6.3	i	.	.	.	.	.
N#CCCN(Cc1ccccc1)C(=S)NC(=O)c1ccccc1	i	i	-0.03	i	-1.7	i	.	.	.	.	.
Cc1ccc(C)c(N2CCN(S(=O)(=O)c3ccc4c(c3)CC(C)N4C(=O)C3CC3)CC2)c1 (stereo not given)	i	i	-0.01	i	-13.1	-9.27*	i	i	i	75.3*	i
COc1cccc(OCc2cc(C(=O)N3CCN(C)C(c4ccccc4)C3)no2)c1 (stereo not given)	i	i	-1.8	i	-12.0	i	i	i	i	.	.
